According to ChEMBL document CHEMBL4371099, “Bifunctional Duocarmycin Analogues as Inhibitors of Protein Tyrosine Kinases” (J Nat Prod, 2019):
pIC50: −log10 of the molar value. Activity calls are given as the source filed them. The rule behind the calls is not given here.

What was measured:
CCRF-CEM [1] = experiment: Cell cycle arrest in human CCRF-CEM cells at 100 nM after 24 hrs by propidium iodide staining based FACS analysis; format: functional
Outline: (§1)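 Cells (1 × 10^6) seeded in 12-well plates and held overnight, then exposed to increasing concentrations of test compound or 100 nM axitinib (VEGFR-2 inhibition control) for 24 h at 37 °C, 5% CO2. Fixed in cold 70% ethanol, stained with propidium iodide for 30 min, DNA content read by flow cytometry on 10,000 gated events; three independent experiments, means ± SD.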

ADR5000 cell line [2] = experiment: Cell cycle arrest in human CEM/ADR5000 cells at 100 nM after 24 hrs by propidium iodide staining based FACS analysis; format: functional; outline: as §1
Jurkat [3] = experiment: Cell cycle arrest in human Jurkat cells at 100 nM after 24 hrs by propidium iodide staining based FACS analysis; format: functional; outline: as §1
A549 [4] = experiment: Cell cycle arrest in human A549 cells at 100 nM after 24 hrs by propidium iodide staining based FACS analysis; format: functional; outline: as §1
MIA PaCa-2 [5] = experiment: Cell cycle arrest in human MIAPaCa2 cells at 100 nM after 24 hrs by propidium iodide staining based FACS analysis; format: functional; outline: as §1
[6] = molecular target: T1, Tyrosine-protein kinase ABL2 (Homo sapiens, UniProt P42684); experiment: Inhibition of recombinant human N-terminal GST/His6-tagged ABL2 (M1 to P650 residues) expressed in sf9 cells using Poly(Glu,Tyr) 4:1 as substrate after 60 mins in presence of [gamma33P]-ATP by scintillation counting method
Outline: (§2)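 Radiometric 33PanQinase assay using recombinant human kinases from Sf9 or E. coli, purified by affinity chromatography. ATP at the apparent Km, plus [γ-33P]-ATP. Compound tested at 1−10 000 nM, 1% DMSO. Incubated 60 min at 30 °C, stopped with 2% H3PO4, 33Pi incorporation counted by scintillation.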

[7] = molecular target: T2, Mast/stem cell growth factor receptor Kit (Homo sapiens, UniProt P10721); experiment: Inhibition of recombinant human N-terminal GST/His6-tagged c-KIT (T544 to V976 residues) expressed in sf9 cells using Poly(Glu,Tyr) 4:1 as substrate after 60 mins in presence of [gamma33P]-ATP by scintillation counting method; outline: as §2
T2 sequence (P10721 whole entry, the tested form may be a part): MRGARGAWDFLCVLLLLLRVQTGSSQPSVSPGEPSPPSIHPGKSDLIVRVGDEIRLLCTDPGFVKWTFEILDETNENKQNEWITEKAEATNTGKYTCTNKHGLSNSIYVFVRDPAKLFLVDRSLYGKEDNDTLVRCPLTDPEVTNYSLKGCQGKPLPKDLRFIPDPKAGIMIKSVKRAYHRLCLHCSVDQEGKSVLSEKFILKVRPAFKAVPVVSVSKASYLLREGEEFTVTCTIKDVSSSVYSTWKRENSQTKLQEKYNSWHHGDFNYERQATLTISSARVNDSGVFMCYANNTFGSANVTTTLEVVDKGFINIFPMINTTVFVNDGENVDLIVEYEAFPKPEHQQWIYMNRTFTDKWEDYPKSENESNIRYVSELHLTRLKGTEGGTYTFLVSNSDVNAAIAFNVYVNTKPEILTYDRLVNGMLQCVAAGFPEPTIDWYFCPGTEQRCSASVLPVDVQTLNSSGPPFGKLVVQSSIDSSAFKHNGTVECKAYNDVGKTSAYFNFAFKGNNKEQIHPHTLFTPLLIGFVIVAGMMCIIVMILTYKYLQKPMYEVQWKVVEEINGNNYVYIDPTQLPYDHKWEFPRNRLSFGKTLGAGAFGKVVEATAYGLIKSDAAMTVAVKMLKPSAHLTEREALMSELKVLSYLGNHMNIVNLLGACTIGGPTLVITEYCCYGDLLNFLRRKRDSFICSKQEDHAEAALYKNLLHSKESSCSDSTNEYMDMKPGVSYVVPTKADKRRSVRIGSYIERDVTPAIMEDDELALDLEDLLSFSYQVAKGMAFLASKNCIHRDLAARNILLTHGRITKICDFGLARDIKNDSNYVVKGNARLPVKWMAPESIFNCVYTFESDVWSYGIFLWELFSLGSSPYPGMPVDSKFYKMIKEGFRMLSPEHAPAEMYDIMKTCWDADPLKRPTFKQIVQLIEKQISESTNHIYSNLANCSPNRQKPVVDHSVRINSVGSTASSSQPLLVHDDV

[8] = molecular target: T3, Vascular endothelial growth factor receptor 1 (Homo sapiens, UniProt P17948); experiment: Inhibition of recombinant human N-terminal GST-tagged VEGFR1 (K784 to I1338 residues) expressed in sf9 cells using Poly(Glu,Tyr) 4:1 as substrate after 60 mins in presence of [gamma33P]-ATP by scintillation counting method; outline: as §2
T3 sequence (P17948 whole entry, the tested form may be a part): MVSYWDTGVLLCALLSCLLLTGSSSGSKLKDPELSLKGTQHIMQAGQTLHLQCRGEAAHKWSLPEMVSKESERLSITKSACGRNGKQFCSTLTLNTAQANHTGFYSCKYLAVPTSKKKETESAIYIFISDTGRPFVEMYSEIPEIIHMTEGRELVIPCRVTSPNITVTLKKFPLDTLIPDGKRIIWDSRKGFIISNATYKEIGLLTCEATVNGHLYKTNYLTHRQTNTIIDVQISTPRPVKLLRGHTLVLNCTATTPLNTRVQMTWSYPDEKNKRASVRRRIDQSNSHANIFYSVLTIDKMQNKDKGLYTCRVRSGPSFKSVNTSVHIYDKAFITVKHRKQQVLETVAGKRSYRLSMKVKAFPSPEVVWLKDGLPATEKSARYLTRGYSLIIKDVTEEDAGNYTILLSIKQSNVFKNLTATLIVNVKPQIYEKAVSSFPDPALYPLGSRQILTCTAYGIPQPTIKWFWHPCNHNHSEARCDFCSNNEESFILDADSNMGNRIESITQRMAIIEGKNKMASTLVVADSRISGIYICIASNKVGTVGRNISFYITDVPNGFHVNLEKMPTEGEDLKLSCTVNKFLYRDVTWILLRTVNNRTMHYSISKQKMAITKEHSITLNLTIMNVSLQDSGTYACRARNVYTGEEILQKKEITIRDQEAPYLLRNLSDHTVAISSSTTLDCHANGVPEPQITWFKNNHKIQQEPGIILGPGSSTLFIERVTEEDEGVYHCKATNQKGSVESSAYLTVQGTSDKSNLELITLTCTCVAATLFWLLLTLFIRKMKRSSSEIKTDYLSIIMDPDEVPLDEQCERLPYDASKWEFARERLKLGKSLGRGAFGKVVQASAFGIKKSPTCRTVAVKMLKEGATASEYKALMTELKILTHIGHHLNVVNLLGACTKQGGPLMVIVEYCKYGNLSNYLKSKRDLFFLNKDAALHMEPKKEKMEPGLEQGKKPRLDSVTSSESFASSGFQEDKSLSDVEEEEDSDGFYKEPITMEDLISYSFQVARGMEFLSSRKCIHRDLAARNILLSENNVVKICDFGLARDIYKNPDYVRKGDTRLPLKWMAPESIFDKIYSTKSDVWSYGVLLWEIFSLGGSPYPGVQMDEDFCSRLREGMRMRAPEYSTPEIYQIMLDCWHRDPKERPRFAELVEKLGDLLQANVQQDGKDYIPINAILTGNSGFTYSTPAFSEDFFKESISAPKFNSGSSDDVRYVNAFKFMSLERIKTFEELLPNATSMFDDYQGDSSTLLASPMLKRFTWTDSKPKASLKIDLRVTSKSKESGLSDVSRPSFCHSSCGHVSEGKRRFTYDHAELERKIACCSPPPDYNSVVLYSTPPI

[9] = molecular target: T4, Vascular endothelial growth factor receptor 2 (Homo sapiens, UniProt P35968); experiment: Inhibition of recombinant human N-terminal GST-tagged VEGFR2 (D807 to V1356 residues) expressed in sf9 cells using Poly(Glu,Tyr) 4:1 as substrate after 60 mins in presence of [gamma33P]-ATP by scintillation counting method; outline: as §2
T4 sequence (P35968 whole entry, the tested form may be a part): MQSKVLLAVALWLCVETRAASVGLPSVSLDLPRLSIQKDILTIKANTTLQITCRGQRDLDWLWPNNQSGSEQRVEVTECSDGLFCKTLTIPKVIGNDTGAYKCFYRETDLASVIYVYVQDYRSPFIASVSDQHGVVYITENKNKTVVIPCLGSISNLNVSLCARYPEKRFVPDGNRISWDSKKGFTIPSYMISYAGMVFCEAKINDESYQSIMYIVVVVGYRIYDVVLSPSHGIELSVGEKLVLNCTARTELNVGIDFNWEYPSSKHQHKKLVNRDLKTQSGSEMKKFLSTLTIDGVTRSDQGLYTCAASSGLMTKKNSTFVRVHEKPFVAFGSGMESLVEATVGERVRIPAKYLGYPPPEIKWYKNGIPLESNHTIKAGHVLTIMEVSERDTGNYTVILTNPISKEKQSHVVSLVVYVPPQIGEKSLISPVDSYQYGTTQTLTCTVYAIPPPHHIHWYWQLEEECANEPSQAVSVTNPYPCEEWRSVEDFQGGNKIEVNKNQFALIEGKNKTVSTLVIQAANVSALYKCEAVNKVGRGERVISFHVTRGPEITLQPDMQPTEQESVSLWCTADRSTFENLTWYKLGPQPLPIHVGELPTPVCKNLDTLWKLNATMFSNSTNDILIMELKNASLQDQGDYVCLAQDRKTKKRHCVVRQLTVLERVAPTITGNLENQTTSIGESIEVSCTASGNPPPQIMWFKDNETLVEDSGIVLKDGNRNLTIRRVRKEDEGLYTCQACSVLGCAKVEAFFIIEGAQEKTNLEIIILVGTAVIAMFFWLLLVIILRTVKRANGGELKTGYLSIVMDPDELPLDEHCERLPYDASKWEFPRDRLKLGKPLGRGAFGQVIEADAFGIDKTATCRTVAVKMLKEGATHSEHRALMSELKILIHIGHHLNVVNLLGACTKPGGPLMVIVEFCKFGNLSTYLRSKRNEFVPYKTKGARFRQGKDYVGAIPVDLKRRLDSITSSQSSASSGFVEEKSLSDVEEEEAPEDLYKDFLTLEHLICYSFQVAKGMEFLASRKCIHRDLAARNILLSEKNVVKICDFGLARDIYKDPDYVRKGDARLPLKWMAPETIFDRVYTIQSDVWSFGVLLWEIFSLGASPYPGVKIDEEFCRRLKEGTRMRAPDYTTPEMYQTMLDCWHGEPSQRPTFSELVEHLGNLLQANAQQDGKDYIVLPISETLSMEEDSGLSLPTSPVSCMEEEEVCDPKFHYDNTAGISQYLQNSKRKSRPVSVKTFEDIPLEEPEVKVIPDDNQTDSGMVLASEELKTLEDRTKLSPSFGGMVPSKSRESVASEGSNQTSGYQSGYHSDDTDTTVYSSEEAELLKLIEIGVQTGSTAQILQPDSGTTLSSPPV

[10] = molecular target: T5, Vascular endothelial growth factor receptor 3 (Homo sapiens, UniProt P35916); experiment: Inhibition of recombinant human N-terminal GST/His6-tagged VEGFR3 (N799 to R1298 residues) expressed in sf9 cells using Poly(Glu,Tyr) 4:1 as substrate after 60 mins in presence of [gamma33P]-ATP by scintillation counting method; outline: as §2
T5 sequence (P35916 whole entry, the tested form may be a part): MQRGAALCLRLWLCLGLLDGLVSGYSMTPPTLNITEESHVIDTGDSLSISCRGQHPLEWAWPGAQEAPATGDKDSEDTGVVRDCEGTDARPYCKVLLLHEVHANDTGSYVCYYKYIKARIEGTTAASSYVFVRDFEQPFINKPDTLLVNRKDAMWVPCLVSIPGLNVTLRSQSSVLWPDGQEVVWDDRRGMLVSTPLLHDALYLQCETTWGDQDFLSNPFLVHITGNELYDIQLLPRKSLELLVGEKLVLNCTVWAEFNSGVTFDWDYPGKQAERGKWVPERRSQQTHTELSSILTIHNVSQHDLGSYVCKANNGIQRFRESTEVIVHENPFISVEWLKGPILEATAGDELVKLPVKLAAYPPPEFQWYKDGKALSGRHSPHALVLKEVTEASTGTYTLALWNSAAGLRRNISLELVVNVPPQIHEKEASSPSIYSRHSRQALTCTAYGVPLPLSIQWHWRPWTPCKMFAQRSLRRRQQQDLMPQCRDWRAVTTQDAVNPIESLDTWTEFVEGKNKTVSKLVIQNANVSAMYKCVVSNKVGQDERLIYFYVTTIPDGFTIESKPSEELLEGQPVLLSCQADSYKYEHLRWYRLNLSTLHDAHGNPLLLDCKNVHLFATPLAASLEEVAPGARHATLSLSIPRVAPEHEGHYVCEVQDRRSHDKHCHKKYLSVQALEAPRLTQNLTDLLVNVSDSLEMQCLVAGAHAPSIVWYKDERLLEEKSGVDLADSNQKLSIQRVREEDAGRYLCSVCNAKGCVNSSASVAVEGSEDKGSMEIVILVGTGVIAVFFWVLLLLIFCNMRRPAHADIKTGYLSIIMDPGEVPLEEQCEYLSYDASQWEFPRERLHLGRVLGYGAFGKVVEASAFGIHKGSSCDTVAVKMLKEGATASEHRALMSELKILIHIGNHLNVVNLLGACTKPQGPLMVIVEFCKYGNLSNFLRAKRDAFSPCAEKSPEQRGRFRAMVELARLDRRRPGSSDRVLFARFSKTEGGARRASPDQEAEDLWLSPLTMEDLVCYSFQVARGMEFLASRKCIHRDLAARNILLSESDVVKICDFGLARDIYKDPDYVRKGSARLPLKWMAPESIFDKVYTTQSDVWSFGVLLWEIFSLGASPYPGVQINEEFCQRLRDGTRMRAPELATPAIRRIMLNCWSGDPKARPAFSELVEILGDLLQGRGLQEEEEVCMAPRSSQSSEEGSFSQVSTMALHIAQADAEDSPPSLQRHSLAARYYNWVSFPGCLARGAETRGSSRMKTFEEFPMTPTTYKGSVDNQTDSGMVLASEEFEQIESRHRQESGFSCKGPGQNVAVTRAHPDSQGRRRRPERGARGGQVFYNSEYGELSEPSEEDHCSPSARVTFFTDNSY

[11] = molecular target: T1, Tyrosine-protein kinase ABL2; experiment: Inhibition of recombinant human N-terminal GST/His6-tagged ABL2 (M1 to P650 residues) expressed in sf9 cells assessed as equivalents of test compound required to show 50% inhibition using Poly(Glu,Tyr) 4:1 as substrate after 60 mins in presence of [gamma33P]-ATP by scintillation counting method; outline: as §2
[12] = molecular target: T2, Mast/stem cell growth factor receptor Kit; experiment: Inhibition of recombinant human N-terminal GST/His6-tagged c-KIT (T544 to V976 residues) expressed in sf9 cells assessed as equivalents of test compound required to show 50% inhibition using Poly(Glu,Tyr) 4:1 as substrate after 60 mins in presence of [gamma33P]-ATP by scintillation counting method; outline: as §2
[13] = molecular target: T3, Vascular endothelial growth factor receptor 1; experiment: Inhibition of recombinant human N-terminal GST-tagged VEGFR1 (K784 to I1338 residues) expressed in sf9 cells assessed as equivalents of test compound required to show 50% inhibition using Poly(Glu,Tyr) 4:1 as substrate after 60 mins in presence of [gamma33P]-ATP by scintillation counting method; outline: as §2
[14] = molecular target: T4, Vascular endothelial growth factor receptor 2; experiment: Inhibition of recombinant human N-terminal GST-tagged VEGFR2 (D807 to V1356 residues) expressed in sf9 cells assessed as equivalents of test compound required to show 50% inhibition using Poly(Glu,Tyr) 4:1 as substrate after 60 mins in presence of [gamma33P]-ATP by scintillation counting method; outline: as §2
PBMC = experiment: Cytotoxicity against human PBMC assessed as reduction in cell viability after 24 hrs by MTT assay; format: cell-based
Outline: (§3)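 Cancer lines or PBMC from healthy human donors seeded in 96-well plates. Exposed to various compound concentrations for 24 h at 37 °C, 5% CO2. MTT solution (5 mg/mL) then added and incubated 2 h more. IC50 obtained by nonlinear regression. Mean ± SD of three independent experiments.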

CCRF-CEM [15] = experiment: Cytotoxicity against human CCRF-CEM cells assessed as reduction in cell viability after 24 hrs by MTT assay; format: functional, cell-based; outline: as §3
ADR5000 cell line [16] = experiment: Cytotoxicity against human CEM/ADR5000 cells assessed as reduction in cell viability after 24 hrs by MTT assay; format: functional, cell-based; details: ADR5000, 24 h; outline: as §3
Jurkat [17] = experiment: Cytotoxicity against human Jurkat cells assessed as reduction in cell viability after 24 hrs by MTT assay; format: functional, cell-based; outline: as §3
A549 [18] = experiment: Cytotoxicity against human A549 cells assessed as reduction in cell viability after 24 hrs by MTT assay; format: functional, cell-based; details: A549, 24 h; outline: as §3
MIA PaCa-2 [19] = experiment: Cytotoxicity against human MIAPaCa2 cells assessed as reduction in cell viability after 24 hrs by MTT assay; format: functional, cell-based; details: MIA PaCa-2, 24 h; outline: as §3
[20] = Selectivity index, ratio of IC50 for human PBMC to IC50 for human CCRF-CEM cells; format: toxicity; details: PBMC versus CCRF-CEM cells, read-out: Ratio IC50
Outline: (§4)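 Selectivity index calculated as MTT IC50 in PBMC divided by MTT IC50 in the cancer line. Both values come from the 24 h MTT viability assay.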

[21] = Selectivity index, ratio of IC50 for human PBMC to IC50 for human Jurkat cells; format: toxicity; details: PBMC versus Jurkat cells, read-out: Ratio IC50; outline: as §4
[22] = Selectivity index, ratio of IC50 for human PBMC to IC50 for human A549 cells; format: toxicity; details: PBMC versus A549 cells, read-out: Ratio IC50; outline: as §4
[23] = Cytotoxicity against human PBMC assessed as cell viability at 80 uM after 24 hrs by MTT assay relative to control; format: cell-based; details: read-out: Activity; outline: as §3
MIA PaCa-2 [24] = experiment: Cell cycle arrest in human MIAPaCa2 cells at 1 to 1000 nM after 24 hrs by propidium iodide staining based FACS analysis; format: functional
Outline: (§5)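 Cells (1 × 10^6) seeded, incubated overnight, then exposed 24 h at 37 °C and 5% CO2 to increasing concentrations of compound (100 nM axitinib as VEGFR-2 control). Fixed in cold 70% ethanol, stained with propidium iodide for 30 min. DNA content read by flow cytometry, 10,000 gated events per sample. Sub-G1 fraction taken as apoptosis. Three independent experiments.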

[25] = molecular target: T5, Vascular endothelial growth factor receptor 3; experiment: Inhibition of recombinant human N-terminal GST/His6-tagged VEGFR3 (N799 to R1298 residues) expressed in sf9 cells assessed as equivalents of test compound required to show 50% inhibition using Poly(Glu,Tyr) 4:1 as substrate after 60 mins in presence of [gamma33P]-ATP by scintillation counting method; outline: as §2
[26] = Selectivity index, ratio of IC50 for human PBMC to IC50 for human CEM/ADR5000 cells; format: toxicity; details: PBMC versus CEM/ADR5000 cells, read-out: Ratio IC50; outline: as §4
[27] = Selectivity index, ratio of IC50 for human PBMC to IC50 for human MIAPaCa2 cells; format: toxicity; details: PBMC versus MIAPaCa2 cells, read-out: Ratio IC50; outline: as §4
CCRF-CEM [28] = experiment: Cell cycle arrest in human CCRF-CEM cells assessed as accumulation at sub-G1 phase after 24 hrs by propidium iodide staining based FACS analysis; format: functional; outline: as §5
ADR5000 cell line [29] = experiment: Cell cycle arrest in human CEM/ADR5000 cells assessed as accumulation at sub-G1 phase after 24 hrs by propidium iodide staining based FACS analysis; format: functional; outline: as §5
Jurkat [30] = experiment: Cell cycle arrest in human Jurkat cells assessed as accumulation at sub-G1 phase after 24 hrs by propidium iodide staining based FACS analysis; format: functional; outline: as §5
A549 [31] = experiment: Cell cycle arrest in human A549 cells assessed as accumulation at sub-G1 phase after 24 hrs by propidium iodide staining based FACS analysis; format: functional; outline: as §5
MIA PaCa-2 [32] = experiment: Cell cycle arrest in human MIAPaCa2 cells assessed as accumulation at sub-G1 phase after 24 hrs by propidium iodide staining based FACS analysis; format: functional; outline: as §5
MIA PaCa-2 [33] = experiment: Cell cycle arrest in human MIAPaCa2 cells assessed as accumulation at S phase at 1 nM after 24 hrs by propidium iodide staining based FACS analysis; format: functional; outline: as §5

| SMILES | pIC50 [6] | pIC50 [7] | pIC50 [8] | pIC50 [9] | pIC50 [10] | Activity [11] | Activity [12] | Activity [13] | Activity [14] | pIC50 (PBMC) | pIC50 (CCRF-CEM [15]) | pIC50 (ADR5000 cell line [16]) | pIC50 (Jurkat [17]) | pIC50 (A549 [18]) | pIC50 (MIA PaCa-2 [19]) | selectivity ratio [20] | selectivity ratio [21] | selectivity ratio [22] | further results |
| --- | --- | --- | --- | --- | --- | --- | --- | --- | --- | --- | --- | --- | --- | --- | --- | --- | --- | --- | --- |
| CNC(=O)c1ccccc1Sc1ccc2c(/C=C/c3ccccn3)n[nH]c2c1 |  |  |  |  |  |  |  |  |  |  |  |  |  |  |  |  |  |  | Activity (CCRF-CEM [1]): Active; Activity (ADR5000 cell line [2]): Active; Activity (Jurkat [3]): Active; Activity (A549 [4]): Active; Activity (MIA PaCa-2 [5]): Active |
| C[C@@H]1CN(C(=O)CCCC(=O)N2C[C@@H](C)c3c2cc(O)c2ccccc32)c2cc(O)c3ccccc3c21 | 6.27 | 5.08 | 5.68 | 6.48 | < 5.00 | 360 equiv | 643 equiv | 511 equiv | 143 equiv | < 4.10 | 6.74 | < 5.00 | 6.18 | 6.18 | < 5.00 | > 439 | > 121 | > 120 | viability at 24 h, 80 µM [23]: 80%; Activity (MIA PaCa-2 [24]): inactive |
| O=C(CCCC(=O)N1C[C@@H](CCl)c2c1cc(O)c1ccccc21)N1C[C@@H](CCl)c2c1cc(O)c1ccccc21 | 6.16 | 5.52 | 5.89 | 6.28 | 5.38 | 457 equiv | 233 equiv | 283 equiv | 230 equiv | 5.70 | 9.05 | 8.16 | 8.85 | 8.57 | 7.85 | 2220 | 1430 | 741 | inhibition [6]: Dose-dependent effect; inhibition [7]: Dose-dependent effect; inhibition [8]: Dose-dependent effect; inhibition [9]: Dose-dependent effect; inhibition [10]: Dose-dependent effect; Activity [25]: 894 equiv; selectivity ratio [26]: 290; selectivity ratio [27]: 142; Activity (CCRF-CEM [28]): Dose-dependent effect; Activity (ADR5000 cell line [29]): Dose-dependent effect; Activity (Jurkat [30]): Dose-dependent effect; Activity (A549 [31]): Dose-dependent effect; Activity (MIA PaCa-2 [32]): Dose-dependent effect; Activity (MIA PaCa-2 [33]): Active |
